PMC8068092 (Molecular pharmaceutics, 2020)

Experiments:
[1] = test system: MDA-MB-468 cells (mtp53 R273H) compared to MCF7 cells (wtp53); assay: Cy5p53Tet cellular uptake by live cell imaging; assay type: cell-based, human; details: 500 nM, 2 h incubation, 37 °C; confocal microscopy, Nikon Element analysis, at least 200 cells per sample
[2] = test system: MDA-MB-468 cells (mtp53) compared to MCF7 cells (wtp53); assay: Cy5p53Tet cellular uptake by flow cytometry; assay type: cell-based, human; details: 2 h, 37 °C
Method in brief: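 MCF7 and MDA-MB-468 cells in DMEM with 10% FBS, seeded at 5 × 10^5 per well and held at 37 °C overnight. Medium swapped for vehicle, 100 or 500 nM Cy5-peptide for 2 h at 37 °C. Cells washed, trypsinized, pelleted and resuspended in PBS. 2 × 10^4 events per sample; geometric MFI taken.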

[3] = test system: MCF-10A nonmalignant human mammary epithelial cells (wtp53); assay: Peptide cytotoxicity assay; assay type: cell-based; details: 500 nM Cy5p53Tet, 24 h, three independent experiments
[4] = test system: MCF7 cells (wtp53); assay: Peptide cytotoxicity assay; assay type: cell-based, human; details: 500 nM Cy5p53Tet, 24 h, three independent experiments
Method in brief: (§1)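 Cells (1.25 × 10^5, 12-well) seeded the day before at 37 °C, then given 500 nM Cy5-peptide for 24 h. MTT (5 mg/mL solution) added for 1 h at 37 °C. Product dissolved in 0.04 N HCl/isopropanol, 5 min in the dark at room temperature. Absorbance read at 550 nm minus 620 nm background. Three independent experiments; mean ± SEM, t-test.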

[5] = test system: MDA-MB-468 cells (mtp53 R273H); assay: Peptide cytotoxicity assay; assay type: cell-based, human; details: 500 nM Cy5p53Tet, 24 h, three independent experiments
Method in brief: as §1

[6] = test system: HCC70 cells (mtp53 R248Q); assay: Peptide cytotoxicity assay; assay type: cell-based, human; details: 500 nM Cy5p53Tet, 24 h, three independent experiments
Method in brief: as §1

[7] = test system: MDA-MB-468 (mtp53 R273H) and MCF7 (wtp53) xenografts; assay: NIRF imaging in mice bearing bilateral MCF7/MDA-MB-468 xenografts; assay type: in vivo, mouse
[8] = test system: MDA-MB-468 shp53 cells (mtp53 R273H knockdown); assay: Cy5p53Tet uptake with and without shRNA depletion of mtp53; assay type: cell-based, human; details: 500 nM; for Reduction of Cy5p53Tet signal (relative ROI intensity) on depletion of mtp53: knockdown vs control
Method in brief: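 MDA-MB-468 shp53 knockdown induced with 8 μg/mL doxycycline for 7 days; p53 depletion checked by Western blot. Cells seeded at 2 × 10^5 per well 1 day before, then given 500 nM Cy5-peptide at 37 °C for 30 min, 2 h, 4 h or 24 h. Peptide removed, cells PBS-washed, Hoechst-stained (1 μg/mL, 5 min), confocal Z-stacks at 60×. Three independent experiments; mean + SEM, two-tailed t-test.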

[9] = after intravenous administration, IVIS Spectrum

Q: For “H-CysCy5-RKKRRQRRGEYFTLQIRGRER-FEMFRELNEALELK-OH [Cy5p53Tet]”, which “Uptake of Cy5p53Tet in MDA-MB-468 cells compared to MCF7 cells” value [1] is on record?
A: The value was “twofold higher uptake”.

Q: And the “Geometric MFI, fold more uptake in MDA-MB-468 than in MCF7 cells” value ([2]; 100 nM Cy5p53Tet)?
A: The value was 1.58 fold.

Q: What about the “Geometric MFI, fold more uptake in MDA-MB-468 than in MCF7 cells” value ([2]; 500 nM Cy5p53Tet) of the same substance?
A: Its value is 1.65 fold.

Q: And the “Reduction of mitochondrial activity (MTT)” value (shortened to “Reduction … (MTT)”) [3]?
A: Its value is “No significant reduction of mitochondrial activity”.

Q: What about the “Reduction … (MTT)” value [4] of the same substance?
A: Its value is 9.8%.

Q: What about the “Reduction … (MTT)” value [5] of the same substance?
A: The value was 10.6%.

Q: What about the “Reduction … (MTT)” value [6] of the same substance?
A: The value was 13.6%.

Q: What about the “In vivo NIRF signal in MCF7 tumors” value [7, 9] of the same substance?
A: The value was “no signal was present”.

Q: And the “In vivo NIRF signal in MDA-MB-468 tumors” value [7, 9]?
A: Its value is “clearly observed”.

Q: What about the “Signal in healthy tissues (whole-body and resected tissue images)” value ([7]; liver, large intestines, small intestines, three mice) of the same substance?
A: The value was “significantly high levels of the signal in several healthy tissues”.

Q: And the “Reduction of Cy5p53Tet signal (relative ROI intensity) on depletion of mtp53” value ([8]; 30 min incubation)?
A: The value was 61%.

Q: What about the “Reduction of Cy5p53Tet signal (relative ROI intensity) on depletion of mtp53” value ([8]; 2 h incubation) of the same substance?
A: The value was 63%.

Q: What about the “Reduction of Cy5p53Tet signal (relative ROI intensity) on depletion of mtp53” value ([8]; 4 h incubation) of the same substance?
A: Its value is 67%.

Q: What about the “Difference of Cy5p53Tet signal between knockdown and control cells” value ([8]; 24 h incubation) of the same substance?
A: Its value is “no statistically significant difference”.
